Experimental data: ChEMBL document CHEMBL4732074, “Design and synthesis of novel fluorescently labeled analogs of vemurafenib targeting MKK4” (Eur J Med Chem, 2021)

Key:
[1] = molecular target: T1, Dual specificity mitogen-activated protein kinase kinase 4 (Homo sapiens) (UniProt P45985); assay: Inhibition of wild-type human partial length MKK4 (S84 to D399 residues) expressed in mammalian expression system assessed as residual activity at 100 nM by KINOMEscan method relative to control
T1 sequence (whole entry): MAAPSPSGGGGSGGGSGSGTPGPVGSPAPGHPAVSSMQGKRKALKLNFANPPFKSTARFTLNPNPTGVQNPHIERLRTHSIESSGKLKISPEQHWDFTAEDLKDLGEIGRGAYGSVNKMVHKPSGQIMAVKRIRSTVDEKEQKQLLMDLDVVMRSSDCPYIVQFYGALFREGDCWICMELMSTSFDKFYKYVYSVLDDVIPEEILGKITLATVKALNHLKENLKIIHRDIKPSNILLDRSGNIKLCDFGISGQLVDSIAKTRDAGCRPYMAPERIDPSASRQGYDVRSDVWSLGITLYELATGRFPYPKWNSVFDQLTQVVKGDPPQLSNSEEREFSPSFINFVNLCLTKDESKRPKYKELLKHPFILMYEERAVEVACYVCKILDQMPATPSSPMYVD
In short: (§1)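 DiscoverX KINOMEscan binding assay: the compound at 100 nM competes with an immobilised ligand for kinase binding. Read-out is POC (percentage of control), where lower values mean stronger binding.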

[2] = molecular target: T1, Dual specificity mitogen-activated protein kinase kinase 4 (Homo sapiens); assay: Inhibition of wild-type human partial length MKK4 (S84 to D399 residues) expressed in mammalian expression system assessed as residual activity at 10 nM by KINOMEscan method relative to control
In short: (§2)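 KINOMEscan competition binding against an immobilised ligand, run at the lower compound concentrations named in each line. Binding is reported as percentage of control (POC), with low POC indicating high affinity.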

[3] = molecular target: T1, Dual specificity mitogen-activated protein kinase kinase 4 (Homo sapiens); assay: Inhibition of wild-type human partial length MKK4 (S84 to D399 residues) expressed in mammalian expression system assessed as residual activity at 30 nM by KINOMEscan method relative to control; in short: as §2
[4] = molecular target: Serine/threonine-protein kinase B-raf (Homo sapiens) (UniProt P15056); assay: Inhibition of BRAF (unknown origin) assessed as assessed as residual activity relative to control; in short: as §1
Serine/threonine-protein kinase B-raf (Homo sapiens), sequence (P15056 whole entry): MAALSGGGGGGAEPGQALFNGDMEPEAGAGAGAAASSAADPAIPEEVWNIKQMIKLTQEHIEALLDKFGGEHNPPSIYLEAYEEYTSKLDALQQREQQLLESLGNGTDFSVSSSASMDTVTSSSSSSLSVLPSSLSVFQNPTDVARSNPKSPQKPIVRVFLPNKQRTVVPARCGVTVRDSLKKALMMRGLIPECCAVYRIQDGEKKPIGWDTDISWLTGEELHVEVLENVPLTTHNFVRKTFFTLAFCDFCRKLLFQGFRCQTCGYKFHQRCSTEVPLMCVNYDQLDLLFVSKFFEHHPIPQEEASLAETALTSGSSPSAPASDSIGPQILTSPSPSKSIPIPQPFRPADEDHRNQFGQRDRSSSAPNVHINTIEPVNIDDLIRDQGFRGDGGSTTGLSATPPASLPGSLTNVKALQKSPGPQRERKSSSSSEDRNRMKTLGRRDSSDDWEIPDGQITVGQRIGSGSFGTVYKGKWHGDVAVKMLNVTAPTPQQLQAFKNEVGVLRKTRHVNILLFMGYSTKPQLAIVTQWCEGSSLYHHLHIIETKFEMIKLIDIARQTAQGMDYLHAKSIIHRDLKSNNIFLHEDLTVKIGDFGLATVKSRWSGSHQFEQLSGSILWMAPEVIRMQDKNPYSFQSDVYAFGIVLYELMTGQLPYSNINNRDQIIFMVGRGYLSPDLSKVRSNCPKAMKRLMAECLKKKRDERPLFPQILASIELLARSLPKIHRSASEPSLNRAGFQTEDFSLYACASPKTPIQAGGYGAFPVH

Activity [1] [%] | also measured | SMILES
19 |  | CCCS(=O)(=O)Nc1ccc(F)c(C(=O)c2ccc3[nH]c4ncc(-c5ccc(C(=O)NCCNC(=O)c6ccc(-c7c8ccc(=[N+](C)C)cc-8oc8cc(N(C)C)ccc78)c(C(=O)[O-])c6)cc5)cc4c3c2)c1F
32 |  | CCCS(=O)(=O)Nc1ccc(F)c(C(=O)c2ccc3[nH]c4ncc(-c5ccc(C(=O)NCCCCCNC(=O)c6ccc(-c7c8ccc(=[N+](C)C)cc-8oc8cc(N(C)C)ccc78)c(C(=O)[O-])c6)cc5)cc4c3c2)c1F
4.5 |  | CCCS(=O)(=O)Nc1ccc(F)c(C(=O)c2ccc3[nH]c4ncc(-c5ccc(C(=O)NCCCNC(=O)c6ccc(-c7c8ccc(=[N+](C)C)cc-8oc8cc(N(C)C)ccc78)c(C(=O)[O-])c6)nc5)cc4c3c2)c1F
9.2 |  | CCCS(=O)(=O)Nc1ccc(F)c(C(=O)c2c[nH]c3ncc(-c4ccc(NC(=O)CNC(=O)OC(C)(C)C)cc4)cc23)c1F
57 |  | CCCS(=O)(=O)Nc1ccc(F)c(C(=O)c2c[nH]c3ncc(-c4ccc(NC(=O)CCCCNC(=O)c5ccc(-c6c7ccc(=[N+](C)C)cc-7oc7cc(N(C)C)ccc67)c(C(=O)[O-])c5)nc4)cc23)c1F
13 |  | CCCS(=O)(=O)Nc1ccc(F)c(C(=O)c2ccc3[nH]c4ncc(-c5ccc(C(=O)NCCCNC(=O)c6ccc(-c7c8ccc(=[N+](C)C)cc-8oc8cc(N(C)C)ccc78)c(C(=O)[O-])c6)cc5)cc4c3c2)c1F
11 |  | CCCS(=O)(=O)Nc1ccc(F)c(C(=O)c2c[nH]c3ncc(-c4ccc(NC(=O)CNC(=O)c5ccc(-c6c7ccc(=[N+](C)C)cc-7oc7cc(N(C)C)ccc67)c(C(=O)[O-])c5)cc4)cc23)c1F
4.8 |  | CCCS(=O)(=O)Nc1ccc(F)c(C(=O)c2ccc3[nH]c4ncc(-c5ccc(C(=O)NCCCCCCNC(=O)c6ccc(-c7c8ccc(=[N+](C)C)cc-8oc8cc(N(C)C)ccc78)c(C(=O)[O-])c6)nc5)cc4c3c2)c1F
14 |  | CCCS(=O)(=O)Nc1ccc(F)c(C(=O)c2c[nH]c3ncccc23)c1F
4.3 |  | CCCS(=O)(=O)Nc1ccc(F)c(C(=O)c2ccc3[nH]c4ncc(-c5ccc(C(=O)NCCCCNC(=O)c6ccc(-c7c8ccc(=[N+](C)C)cc-8oc8cc(N(C)C)ccc78)c(C(=O)[O-])c6)cc5)cc4c3c2)c1F
6.6 |  | CN(C)c1ccc2c(-c3ccc(C(=O)NCC(=O)Nc4ccc(-c5cnc6[nH]cc(C(=O)c7c(F)ccc(NS(=O)(=O)Cc8ccccc8)c7F)c6c5)cn4)cc3C(=O)[O-])c3ccc(=[N+](C)C)cc-3oc2c1
13 |  | CN(C)c1ccc2c(-c3ccc(C(=O)NCCCCC(=O)Nc4ccc(-c5cnc6[nH]cc(C(=O)c7c(F)ccc(NS(=O)(=O)Cc8ccccc8)c7F)c6c5)cn4)cc3C(=O)[O-])c3ccc(=[N+](C)C)cc-3oc2c1
6.6 |  | CCCS(=O)(=O)Nc1ccc(F)c(C(=O)c2ccc3[nH]c4ncc(-c5ccc(C(=O)NCCCCCCNC(=O)c6ccc(-c7c8ccc(=[N+](C)C)cc-8oc8cc(N(C)C)ccc78)c(C(=O)[O-])c6)cc5)cc4c3c2)c1F
13 |  | CCCS(=O)(=O)Nc1ccc(F)c(C(=O)c2ccc3[nH]c4ncc(-c5ccc(NC(=O)CNC(=O)c6ccc(-c7c8ccc(=[N+](C)C)cc-8oc8cc(N(C)C)ccc78)c(C(=O)[O-])c6)cc5)cc4c3c2)c1F
9.3 |  | CCCS(=O)(=O)Nc1ccc(F)c(C(=O)c2ccc3[nH]c4ncc(-c5cnc(C(=O)NCCCCNC(=O)c6ccc(-c7c8ccc(=[N+](C)C)cc-8oc8cc(N(C)C)ccc78)c(C(=O)[O-])c6)nc5)cc4c3c2)c1F
8.4 |  | CCCS(=O)(=O)Nc1ccc(F)c(C(=O)c2c[nH]c3ncc(-c4ccc(NC(=O)CNC(=O)c5ccc(-c6c7ccc(=[N+](C)C)cc-7oc7cc(N(C)C)ccc67)c(C(=O)[O-])c5)nc4)cc23)c1F
1.3 | Activity [2]: 18%; Activity [3]: 4.1%; Activity [4]: 92% | CCCS(=O)(=O)Nc1ccc(F)c(C(=O)c2ccc3[nH]c4ncc(-c5ccc(C(=O)NCCCCNC(=O)c6ccc(-c7c8ccc(=[N+](C)C)cc-8oc8cc(N(C)C)ccc78)c(C(=O)[O-])c6)nc5)cc4c3c2)c1F
